Results: ChEMBL document CHEMBL5500387, “Design, synthesis of combretastatin A-4 piperazine derivatives as potential antitumor agents by inhibiting tubulin polymerization and inducing autophagy in HCT116 cells” (Eur J Med Chem, 2024)

Legend:
AGS = assay: Cytotoxicity against human AGS cells assessed as inhibition of cell proliferation measured after 72 hrs by CCK-8 assay; assay type: functional, cell-based
In short: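 Cells seeded at 2×10^3 per well and grown overnight in 10% FBS medium: HCT116 in McCoy's 5A, A549 and AGS in F-12K, SK-MES-1 in DMEM. Compounds added at varied concentrations with 0.1% DMSO control, 72 h at 37 °C. 10% CCK-8 for 2 h, then A450 read. Survival = (As−Ab)/(Ac−Ab)×100%. IC50 from curve fitting.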

[1] = Cytotoxicity against human NCM460 cells assessed as inhibition of cell proliferation measured after 72 hrs by CCK-8 assay; assay type: toxicity, cell-based
In short: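 NCM460 normal colonic epithelial cells seeded at 2×10^3 cells/well and grown overnight in RPMI-1640 with 10% FBS. Compounds added at a range of concentrations, 0.1% DMSO as negative control, 72 h at 37 °C. Read-out by CCK-8 (10%, 2 h) at 450 nm. Survival = (As−Ab)/(Ac−Ab)×100%; IC50 taken as concentration giving 50% inhibition of proliferation.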

HCT-116 [2] = assay: Induction of cell cycle arrest in human HCT-116 cells assessed as accumulation of cells at G0/G1 phase at 0.2 uM measured after 24 hrs by PI/RNase staining based flow cytometry analysis (reference value: 32.88%); assay type: functional
A549 [3] = assay: Induction of cell cycle arrest in human A549 cells assessed as accumulation of cells at G0/G1 phase at 0.1 uM measured after 24 hrs by PI/RNase staining based analysis (reference value: 41.91%); assay type: functional
A549 [4] = assay: Induction of cell cycle arrest in human A549 cells assessed as accumulation of cells at S phase at 0.2 uM measured after 24 hrs by PI/RNase staining based analysis (reference value: 24.95%); assay type: functional
A549 [5] = assay: Induction of cell cycle arrest in human A549 cells assessed as accumulation of cells at G0/G1 phase at 0.3 uM measured after 24 hrs by PI/RNase staining based analysis (reference value: 41.91%); assay type: functional
A549 [6] = assay: Induction of apoptosis in human A549 cells assessed as live cells at 0.1 uM measured after 24 hrs by Annexin V-APC/PI staining based flow cytometry analysis (reference value: 96.91%); assay type: functional
A549 [7] = assay: Induction of apoptosis in human A549 cells assessed as late apoptotic cells at 0.2 uM measured after 24 hrs by Annexin V-APC/PI staining based flow cytometry analysis (reference value: 0.86%); assay type: functional
A549 [8] = assay: Induction of apoptosis in human A549 cells assessed as dead cells at 0.2 uM measured after 24 hrs by Annexin V-APC/PI staining based flow cytometry analysis (reference value: 0.50%); assay type: functional
HCT-116 [9] = assay: Antitumor activity against human HCT-116 cells xenografted in female BALB/c nude mouse assessed as tumor growth inhibition at 40 mg/kg, ip administered every 2 days for 20 days by vernier caliper relative to control; assay type: functional; details: HCT-116, 480 h, time 20 day, read-out: TGI
In short: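 HCT116 cells (5×10^7/0.2 mL/mouse) injected subcutaneously beside the right forelimb of 5-week-old female BALB/c nude mice. At 100 mm³ tumour volume, mice randomised by weight and tumour size into four groups of ten. Saline vehicle control ip. Dosing for 20 days, then euthanasia and tumour weighing. Caliper diameters used; volume = W²×L/2.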

## COc1ccc(/C=C(/C(=O)N2CCN(c3ccc(C)cc3)CC2)c2cc(OC)c(OC)c(OC)c2)cc1O
AGS
  IC50: 574 nM
[1]
  IC50 at 72 h: 1090 nM
HCT-116 [2]
  Activity: 34.17%
A549 [3]
  Activity: 69.3%
A549 [4]
  Activity: 13.76%
A549 [5]
  Activity: 87.18%
A549 [6]
  Activity: 86.04%
A549 [7]
  Activity: 4.72%
A549 [8]
  Activity: 1.05%
HCT-116 [9]
  inhibition in vivo at 40 mg/kg: 12.7%
